Data taken from ChEMBL document CHEMBL1154928, “SAR and optimization of thiazole analogs as potent stearoyl-CoA desaturase inhibitors” (Bioorg Med Chem Lett, 2010).
Each block holds one compound with its values, some of them ahead of it. Active and inactive are the calls of the source. The rule behind the calls is not given here.

What was measured:
[1] = molecular target: T1, Acyl-CoA desaturase 1 (Rattus norvegicus, UniProt P07308); experiment: Inhibition of SCD1 in Wistar rat liver microsome assessed as [3H]stearoyl-CoA to [3H]oleoyl-CoA conversion pretreated 1 hr before [3H]stearoyl-CoA addition measured after 60 mins by HPLC based scintillation assay; assay type: microsomes
T1 sequence (P07308 whole entry): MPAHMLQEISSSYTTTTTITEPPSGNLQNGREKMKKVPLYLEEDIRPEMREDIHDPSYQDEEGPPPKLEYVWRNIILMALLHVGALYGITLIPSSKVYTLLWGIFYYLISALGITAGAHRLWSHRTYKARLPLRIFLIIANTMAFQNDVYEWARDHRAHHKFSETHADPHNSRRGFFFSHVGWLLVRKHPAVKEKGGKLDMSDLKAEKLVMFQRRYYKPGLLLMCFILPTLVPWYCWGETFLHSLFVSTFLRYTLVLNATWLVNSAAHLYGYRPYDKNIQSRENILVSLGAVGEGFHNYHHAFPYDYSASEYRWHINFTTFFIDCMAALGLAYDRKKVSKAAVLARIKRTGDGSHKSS

[2] = molecular target: T2, Stearoyl-CoA desaturase (Homo sapiens, UniProt O00767); experiment: Inhibition of SCD1 in human HepG2 cells assessed as [14C]stearic acid to [14C]oleic acid conversion pretreated 15 mins before [14C]stearic acid addition measured after 4 hrs by HPLC based scintillation assay; assay type: cell-based
T2 sequence (O00767 whole entry): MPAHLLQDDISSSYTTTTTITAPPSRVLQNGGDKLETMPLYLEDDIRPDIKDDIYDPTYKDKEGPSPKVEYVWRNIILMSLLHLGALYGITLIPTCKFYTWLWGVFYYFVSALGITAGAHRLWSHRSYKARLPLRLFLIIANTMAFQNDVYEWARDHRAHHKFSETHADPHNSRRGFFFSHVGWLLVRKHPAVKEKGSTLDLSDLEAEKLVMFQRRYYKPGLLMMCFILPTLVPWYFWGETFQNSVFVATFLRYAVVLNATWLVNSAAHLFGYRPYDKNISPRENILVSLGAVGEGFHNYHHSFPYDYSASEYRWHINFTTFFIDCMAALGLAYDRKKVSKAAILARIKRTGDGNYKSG

[3] = Oral bioavailability in C57BL/6 mouse at 10 mg/kg; assay type: ADME, organism-based, C57BL6; settings: in vivo
[4] = AUC (0 to 24 hrs) in C57BL/6 mouse at 10 mg/kg, po; assay type: ADME, organism-based, C57BL6; design: time < 24 hr, dose 10 mg/kg, route oral; settings: plasma
[5] = tested on: Mus musculus; experiment: Inhibition of SCD in po dosed C57BL/6 mouse liver assessed as [14C]stearic acid to [14C]oleic acid conversion after 3 hrs by liver SCD activity index; assay type: functional; settings: C57BL6, Liver
How it was run: (§1)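 In vivo SCD activity was measured in mice fed a high carbohydrate diet and dosed orally. At 3 h, [1-14C]-stearic acid tracer was given intravenously and its conversion to [1-14C]-oleic acid in liver lipids was followed. The SCD activity index is the 14C-oleic/14C-stearic acid ratio. Liver compound concentration was also measured, and the ED50 was derived from the dose-response.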

[6] = tested on: Mus musculus; experiment: Toxicity in C57BL/6 mouse assessed as partial eye closure at 0.2 mg/kg, po dosed QD for 7 days; assay type: organism-based, C57BL6; design: dose 0.2 mg/kg, route oral; settings: in vivo, 168 h
[7] = tested on: Mus musculus; experiment: Toxicity in C57BL/6 mouse assessed as progressive alopecia at 0.2 mg/kg, po dosed QD for 7 days; assay type: organism-based, C57BL6; design: dose 0.2 mg/kg, route oral; settings: in vivo, 168 h
[8] = tested on: Mus musculus; experiment: Inhibition of SCD in C57BL/6 mouse liver assessed as [14C]stearic acid to [14C]oleic acid conversion at 1 mg/kg, po after 3 hrs by liver SCD activity index; assay type: functional; settings: C57BL6, Liver; how it was run: as §1
[9] = Drug level in C57BL/6 mouse liver at 0.3 mg/ kg, po after 3 hrs; assay type: ADME, organism-based, C57BL6; design: dose 0.3 mg/ kg, route oral; settings: read-out: Drug uptake; how it was run: as §1
[10] = Drug level in C57BL/6 mouse liver at 1 mg/ kg, po after 3 hrs; assay type: ADME, organism-based, C57BL6; design: dose 1 mg/ kg, route oral; settings: read-out: Drug uptake; how it was run: as §1
[11] = Drug level in C57BL/6 mouse blood at 0.1 mg/ kg, po after 3 hrs; assay type: ADME, organism-based, C57BL6; design: dose 0.1 mg/ kg, route oral; settings: read-out: Drug uptake
[12] = Drug level in C57BL/6 mouse blood at 0.3 mg/ kg, po after 3 hrs; assay type: ADME, organism-based, C57BL6; design: dose 0.3 mg/ kg, route oral; settings: read-out: Drug uptake
[13] = Drug level in C57BL/6 mouse blood at 1 mg/ kg, po after 3 hrs; assay type: ADME, organism-based, C57BL6; design: dose 1 mg/ kg, route oral; settings: read-out: Drug uptake
[14] = Plasma concentration in C57BL/6 mouse at 0.3 mg/kg, po dosed QD for 3 days and measured on day 3; assay type: ADME, organism-based, C57BL6; design: dose 0.3 mg/kg, route oral
How it was run: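 C57BL6 mice on a high fat diet were dosed orally once daily for 3 days at 0.3 mg/kg. Plasma was sampled on day 3 at the terminal 24 h post-dose point.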

[15] = tested on: Mus musculus; experiment: Antiobesity activity in C57BL/6 mouse assessed as reduction in high fat diet-induced body weight gain at 0.2 mg/kg, po dosed QD for 4 weeks relative to control; assay type: functional, C57BL6; design: scale not given: the % may be the effect or the level left
[16] = tested on: Mus musculus; experiment: Antidiabetic activity in C57BL/6 mouse assessed as reduction in plasma glucose level at 0.2 mg/kg, po dosed QD for 4 weeks; assay type: functional, C57BL6; design: scale not given: the % may be the effect or the level left
[17] = tested on: Mus musculus; experiment: Antidiabetic activity in C57BL/6 mouse assessed as reduction in insulin level at 0.2 mg/kg, po dosed QD for 4 weeks; assay type: functional, C57BL6; design: scale not given: the % may be the effect or the level left
[18] = Drug level in C57BL/6 mouse liver at 0.1 mg/ kg, po after 3 hrs; assay type: ADME, organism-based, C57BL6; design: dose 0.1 mg/ kg, route oral; settings: read-out: Drug uptake; how it was run: as §1
[19] = Plasma concentration in C57BL/6 mouse at 10 mg/kg, po after 6 hrs; assay type: ADME, organism-based, C57BL6; design: dose 10 mg/kg, route oral
How it was run: (§2)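 Tissue distribution was measured in C57BL6 mice 6 h after a single 10 mg/kg oral dose. Compound levels were determined in liver, adipose tissue and plasma, and tissue-to-plasma ratios were calculated.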

[20] = Biodistribution in C57BL/6 mouse liver at 10 mg/kg, po after 6 hrs; assay type: ADME, organism-based, C57BL6; design: dose 10 mg/kg, route oral; settings: read-out: Drug uptake; how it was run: as §2
[21] = Biodistribution in C57BL/6 mouse adipose tissue at 10 mg/kg, po after 6 hrs; assay type: ADME, organism-based, C57BL6; design: dose 10 mg/kg, route oral; settings: read-out: Drug uptake; how it was run: as §2
[22] = Biodistribution in C57BL/6 mouse skin at 10 mg/kg, po after 6 hrs; assay type: ADME, organism-based, C57BL6, Zone of skin; design: dose 10 mg/kg, route oral; settings: read-out: Drug uptake
[23] = Ratio of drug level in liver to plasma in C57BL/6 mouse at 10 mg/kg, po after 6 hrs; assay type: ADME, organism-based, C57BL6; design: dose 10 mg/kg, route oral; how it was run: as §2
[24] = Ratio of drug level in adipose tissue to plasma in C57BL/6 mouse at 10 mg/kg, po after 6 hrs; assay type: ADME, organism-based, C57BL6; design: dose 10 mg/kg, route oral; how it was run: as §2
[25] = tested on: Mus musculus; experiment: Inhibition of SCD in C57BL/6 mouse liver assessed as [14C]stearic acid to [14C]oleic acid conversion at 0.1 mg/kg, po after 3 hrs by liver SCD activity index; assay type: functional, organism-based; design: dose 0.1 mg/kg; settings: C57BL6; how it was run: as §1
[26] = tested on: Mus musculus; experiment: Inhibition of SCD in C57BL/6 mouse liver assessed as [14C]stearic acid to [14C]oleic acid conversion at 0.3 mg/kg, po after 3 hrs by liver SCD activity index; assay type: functional; settings: C57BL6, Liver; how it was run: as §1

SMILES: NC(=O)c1nnc(N2CCC(Oc3ccccc3C(F)(F)F)CC2)o1
IC50 [1]: 83 nM
IC50 [2]: 199 nM

SMILES: NS(=O)(=O)c1cnc(N2CCC(Oc3ccccc3C(F)(F)F)CC2)s1
IC50 [1]: 41 nM
IC50 [2]: 1020 nM

SMILES: O=C1CCCN1c1cnc(N2CCC(Oc3ccccc3C(F)(F)F)CC2)s1
IC50 [1]: 164 nM
IC50 [2]: 174 nM

SMILES: COC(=O)Nc1cnc(N2CCC(Oc3ccccc3C(F)(F)F)CC2)s1
IC50 [1]: 750 nM
IC50 [2]: 775 nM

SMILES: NC(=O)c1nnc(N2CCC(Oc3ccccc3C(F)(F)F)CC2)[nH]1
IC50 [1]: 127 nM
IC50 [2]: 2820 nM

SMILES: NC(=O)c1nc(N2CCC(Oc3ccccc3C(F)(F)F)CC2)no1
IC50 [1]: 1630 nM

SMILES: NC(=O)c1cnc(N2CC[C@@H](Oc3ccccc3C(F)(F)F)C2)s1
IC50 [1]: > 20000 nM

SMILES: NC(=O)Nc1cnc(N2CCC(Oc3ccccc3C(F)(F)F)CC2)s1
IC50 [1]: 150 nM

SMILES: NC(=O)c1cnc(N2CCN(C(=O)c3ccccc3C(F)(F)F)CC2)s1
ED50 [5]: 3 mg/kg
Activity [6]: Toxic
Activity [7]: Toxic
IC50 [1]: 106 nM
IC50 [2]: 254 nM

SMILES: Cc1nnc(-c2cnc(N3CCC(Oc4ccccc4C(F)(F)F)CC3)s2)s1
IC50 [1]: 750 nM

SMILES: NC(=O)c1cnc(N2CCN(S(=O)(=O)c3ccccc3C(F)(F)F)CC2)s1
IC50 [1]: > 3000 nM

SMILES: NC(=O)c1cnc(N2CCN(Cc3ccccc3C(F)(F)F)CC2)s1
IC50 [1]: 76 nM
IC50 [2]: 153 nM

SMILES: NC(=O)c1csc(N2CCC(Oc3ccccc3C(F)(F)F)CC2)n1
IC50 [1]: 676 nM
IC50 [2]: 6520 nM

These reach a lower IC50 [1]. Values come first.

IC50 [1]: 4 nM
IC50 [2]: 24 nM
SMILES: NC(=O)c1cnc(N2CCC(Sc3ccccc3C(F)(F)F)CC2)s1

IC50 [1]: 14 nM
IC50 [2]: 55 nM
SMILES: FC(F)(F)c1ccccc1OC1CCN(c2ncc(-c3ncco3)s2)CC1

IC50 [1]: 15 nM
IC50 [2]: 39 nM
bioavailability [3]: 24%
AUC(0-t) at 24 h [4]: 3.5 µM·h
SMILES: Cc1nc(-c2cnc(N3CCC(Oc4ccccc4C(F)(F)F)CC3)s2)no1

IC50 [1]: 4 nM
IC50 [2]: 16 nM
bioavailability [3]: 33%
AUC(0-t) at 24 h [4]: 2.9 µM·h
SMILES: FC(F)(F)c1ccccc1OC1CCN(c2ncc(-c3ncon3)s2)CC1

IC50 [1]: 34 nM
IC50 [2]: 65 nM
SMILES: FC(F)(F)c1ccccc1OC1CCN(c2ncc(-c3nnco3)s2)CC1

IC50 [1]: 12 nM
IC50 [2]: 84 nM
SMILES: NC(=O)c1cnc(N2CC[C@H](Oc3ccccc3C(F)(F)F)C2)s1

concentration at 3 h [9]: 1900 nM
concentration at 3 h [10]: 5700 nM
concentration at 3 h [11]: < 25 nM
concentration at 3 h [12]: < 25 nM
concentration at 3 h [13]: 180 nM
concentration at 72 h [14]: 180 nM
concentration at 3 h [18]: 600 nM
IC50 [1]: 1 nM
IC50 [2]: 1 nM
bioavailability [3]: 48%
AUC(0-t) at 24 h [4]: 16.8 µM·h
concentration at 6 h [19]: 1100 nM
concentration at 6 h [20]: 6700 nM
concentration at 6 h [21]: 8900 nM
concentration at 6 h [22]: 1800 nM
Kp at 6 h [23]: 6
Kp at 6 h [24]: 8
SMILES: OCc1nc(-c2cnc(N3CCC(Oc4ccccc4C(F)(F)F)CC3)s2)no1
inhibition in vivo at 1 mg/kg [8]: 89%
ED50 [5]: 0.3 mg/kg
Activity [15]: 24%
Activity [16]: 24%
Activity [17]: 4%
Activity [6]: Toxic
Activity [7]: Toxic
inhibition [25]: inactive
inhibition in vivo at 0.3 mg/kg [26]: 45%

IC50 [1]: 8 nM
IC50 [2]: 14 nM
SMILES: NC(=O)c1cc(N2CCC(Oc3ccccc3C(F)(F)F)CC2)no1

IC50 [1]: 3 nM
IC50 [2]: 7 nM
SMILES: NC(=O)c1nnc(N2CCC(Oc3ccccc3C(F)(F)F)CC2)s1

IC50 [1]: 3 nM
IC50 [2]: 10 nM
SMILES: NC(=O)c1cnc(N2CCC(Oc3ccccc3C(F)(F)F)CC2)s1
